Reference: article PMC5114172 (Journal of applied toxicology : JAT, 2016)

How the values were obtained:
monocyte-depleted PBMCs = assay: IL-1β secretion assay; assay type: cell-based, human; conditions: MD-PBMCs; for Interleukin 1 beta secreted: donor F166, 6 day; for fold increase in IL-1β secretion: third common donor (F152), 24 h
Outline: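 NK cells, MD-PBMCs, PBMCs or granulocytes (1.5 million/mL) or PBMC+granulocytes (0.75 million/mL each), per donor, exposed 24 h, 48 h or 6 days to 0.05–5 μM test compound diluted from DMSO stock, with DMSO controls. Supernatants kept at −70 °C. IL-1β by sandwich ELISA: HRP detection antibody, acid-stopped substrate, A450 against standards. Detection limit 3 pg/mL; triplicates; ANOVA then t test versus control, p<0.05.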

MD-PBMCs = assay: IL-1β secretion; assay type: cell-based, human

CCC[CH2][Sn][CH2]CCC [DBT, Dibutyltin]
Interleukin 1 beta secreted (monocyte-depleted PBMCs; 0.25 μM DBT): 2424 ± 95 pg/mL | Interleukin 1 beta secreted (monocyte-depleted PBMCs; 0.5 μM DBT): 2118 ± 698 pg/mL | fold increase in IL-1β secretion (monocyte-depleted PBMCs; 50 nM DBT): 2.1 fold | fold increase in IL-1β secretion (monocyte-depleted PBMCs; 100 nM DBT): 1.4 fold | Interleukin 1 beta secreted (MD-PBMCs; donor F240, 24 h, 0.05 μM DBT + Caspase-1 inhibitor II 50 μM): 337 ± 7 pg/mL | Interleukin 1 beta secreted (MD-PBMCs; donor F240, 24 h, 0.05 μM DBT + U0126 50 μM): 1840 ± 95 pg/mL | fold increase in IL-1β secretion (MD-PBMCs; donor F240, 24 h, 0.05 μM DBT, absence of MEK inhibitor): 1.6 fold | Interleukin 1 beta secreted (MD-PBMCs; donor F240, 24 h, 0.05 μM DBT, no inhibitor (CI experiment)): 757 ± 17 pg/mL | Interleukin 1 beta secreted (MD-PBMCs; donor F240, 24 h, 0.05 μM DBT, no inhibitor (U0126 experiment)): 772 ± 54 pg/mL | Interleukin 1 beta secreted (MD-PBMCs; donor F240, 24 h, 0.1 μM DBT + Caspase-1 inhibitor II 50 μM): 467 ± 12 pg/mL | Interleukin 1 beta secreted (MD-PBMCs; donor F240, 24 h, 0.1 μM DBT + U0126 50 μM): 1447 ± 142 pg/mL | fold increase in IL-1β secretion (MD-PBMCs; donor F240, 24 h, 0.1 μM DBT, absence of MEK inhibitor): 1.6 fold | Interleukin 1 beta secreted (MD-PBMCs; donor F240, 24 h, 0.1 μM DBT, no inhibitor (CI experiment)): 916 ± 67 pg/mL | Interleukin 1 beta secreted (MD-PBMCs; donor F240, 24 h, 0.1 μM DBT, no inhibitor (U0126 experiment)): 812 ± 109 pg/mL | fold increase in IL-1β secretion (MD-PBMCs; donor F240, 24 h, 0.05 and 0.1 μM DBT, U0126 50 μM present): no DBT-induced increases | Interleukin 1 beta secreted (MD-PBMCs; donor F242, 24 h, 0.05 μM DBT + Caspase-1 inhibitor II 50 μM): 495 ± 25 pg/mL | Interleukin 1 beta secreted (MD-PBMCs; donor F242, 24 h, 0.05 μM DBT + U0126 50 μM): 759 ± 10 pg/mL | Interleukin 1 beta secreted (MD-PBMCs; donor F242, 24 h, 0.05 μM DBT, no inhibitor (CI experiment)): 2752 ± 49 pg/mL | Interleukin 1 beta secreted (MD-PBMCs; donor F242, 24 h, 0.05 μM DBT, no inhibitor (U0126 experiment)): 2230 ± 89 pg/mL | Interleukin 1 beta secreted (MD-PBMCs; donor F242, 24 h, 0.1 μM DBT + Caspase-1 inhibitor II 50 μM): 354 ± 43 pg/mL | Interleukin 1 beta secreted (MD-PBMCs; donor F242, 24 h, 0.1 μM DBT + U0126 50 μM): 312 ± 27 pg/mL | Interleukin 1 beta secreted (MD-PBMCs; donor F242, 24 h, 0.1 μM DBT, no inhibitor (CI experiment)): 2874 ± 77 pg/mL | Interleukin 1 beta secreted (MD-PBMCs; donor F242, 24 h, 0.1 μM DBT, no inhibitor (U0126 experiment)): 2172 ± 25 pg/mL | Interleukin 1 beta secreted (MD-PBMCs; donor F244, 24 h, 0.05 μM DBT + BAY 11-7085): 1107 ± 14 pg/mL | Interleukin 1 beta secreted (MD-PBMCs; donor F244, 24 h, 0.05 μM DBT + Caspase-1 inhibitor II 50 μM): 334 ± 11 pg/mL | Interleukin 1 beta secreted (MD-PBMCs; donor F244, 24 h, 0.05 μM DBT + U0126 50 μM): 61 ± 23 pg/mL | fold increase in IL-1β secretion (MD-PBMCs; donor F244, 24 h, 0.05 μM DBT, BAY 11-7085 present): 1.3 fold | fold increase in IL-1β secretion (MD-PBMCs; donor F244, 24 h, 0.05 μM DBT, absence of NFκB inhibitor): 1.2 fold | Interleukin 1 beta secreted (MD-PBMCs; donor F244, 24 h, 0.05 μM DBT, no inhibitor (BAY experiment)): 947 ± 29 pg/mL | Interleukin 1 beta secreted (MD-PBMCs; donor F244, 24 h, 0.05 μM DBT, no inhibitor (CI experiment)): 1291 ± 34 pg/mL | Interleukin 1 beta secreted (MD-PBMCs; donor F244, 24 h, 0.05 μM DBT, no inhibitor (U0126 experiment)): 1764 ± 62 pg/mL | Interleukin 1 beta secreted (MD-PBMCs; donor F244, 24 h, 0.1 μM DBT + BAY 11-7085): 1067 ± 19 pg/mL | Interleukin 1 beta secreted (MD-PBMCs; donor F244, 24 h, 0.1 μM DBT + Caspase-1 inhibitor II 50 μM): 302 ± 3 pg/mL | Interleukin 1 beta secreted (MD-PBMCs; donor F244, 24 h, 0.1 μM DBT + U0126 50 μM): 143 ± 50 pg/mL | fold increase in IL-1β secretion (MD-PBMCs; donor F244, 24 h, 0.1 μM DBT, BAY 11-7085 present): 1.3 fold | fold increase in IL-1β secretion (MD-PBMCs; donor F244, 24 h, 0.1 μM DBT, absence of NFκB inhibitor): 1.3 fold | Interleukin 1 beta secreted (MD-PBMCs; donor F244, 24 h, 0.1 μM DBT, no inhibitor (BAY experiment)): 1029 ± 59 pg/mL | Interleukin 1 beta secreted (MD-PBMCs; donor F244, 24 h, 0.1 μM DBT, no inhibitor (CI experiment)): 1444 ± 43 pg/mL | Interleukin 1 beta secreted (MD-PBMCs; donor F244, 24 h, 0.1 μM DBT, no inhibitor (U0126 experiment)): 2001 ± 184 pg/mL | Interleukin 1 beta secreted (MD-PBMCs; donor F245, 24 h, 0.05 μM DBT + BAY 11-7085): 630 ± 60 pg/mL | Interleukin 1 beta secreted (MD-PBMCs; donor F245, 24 h, 0.05 μM DBT + Caspase-1 inhibitor II 50 μM): 216 ± 19 pg/mL | Interleukin 1 beta secreted (MD-PBMCs; donor F245, 24 h, 0.05 μM DBT + U0126 50 μM): 277 ± 8 pg/mL | fold increase in IL-1β secretion (MD-PBMCs; donor F245, 24 h, 0.05 μM DBT, Caspase-1 inhibitor II 50 μM present): 1.4 fold | fold increase in IL-1β secretion (MD-PBMCs; donor F245, 24 h, 0.05 μM DBT, absence of Caspase-1 inhibitor): 1.8 fold | Interleukin 1 beta secreted (MD-PBMCs; donor F245, 24 h, 0.05 μM DBT, no inhibitor (BAY experiment)): 883 ± 66 pg/mL | Interleukin 1 beta secreted (MD-PBMCs; donor F245, 24 h, 0.05 μM DBT, no inhibitor (CI experiment)): 1399 ± 20 pg/mL | Interleukin 1 beta secreted (MD-PBMCs; donor F245, 24 h, 0.05 μM DBT, no inhibitor (U0126 experiment)): 1174 ± 49 pg/mL | Interleukin 1 beta secreted (MD-PBMCs; donor F245, 24 h, 0.1 μM DBT + BAY 11-7085): 514 ± 80 pg/mL | Interleukin 1 beta secreted (MD-PBMCs; donor F245, 24 h, 0.1 μM DBT + Caspase-1 inhibitor II 50 μM): 163 ± 10 pg/mL | Interleukin 1 beta secreted (MD-PBMCs; donor F245, 24 h, 0.1 μM DBT + U0126 50 μM): 231 ± 14 pg/mL | fold increase in IL-1β secretion (MD-PBMCs; donor F245, 24 h, 0.1 μM DBT, Caspase-1 inhibitor II 50 μM present): no increase | fold increase in IL-1β secretion (MD-PBMCs; donor F245, 24 h, 0.1 μM DBT, absence of Caspase-1 inhibitor): 1.8 fold | Interleukin 1 beta secreted (MD-PBMCs; donor F245, 24 h, 0.1 μM DBT, no inhibitor (BAY experiment)): 1206 ± 91 pg/mL | Interleukin 1 beta secreted (MD-PBMCs; donor F245, 24 h, 0.1 μM DBT, no inhibitor (CI experiment)): 1375 ± 18 pg/mL | Interleukin 1 beta secreted (MD-PBMCs; donor F245, 24 h, 0.1 μM DBT, no inhibitor (U0126 experiment)): 1246 ± 65 pg/mL | Interleukin 1 beta secreted (MD-PBMCs; donor F247, 24 h, 0.05 μM DBT + SB202190): 1495 ± 134 pg/mL | fold increase in IL-1β secretion (MD-PBMCs; donor F247, 24 h, 0.05 μM DBT, absence of p38 inhibitor): 7.2 fold | Interleukin 1 beta secreted (MD-PBMCs; donor F247, 24 h, 0.05 μM DBT, no inhibitor (SB202190 experiment)): 1378 ± 246 pg/mL | Interleukin 1 beta secreted (MD-PBMCs; donor F247, 24 h, 0.1 μM DBT + SB202190): 1329 ± 99 pg/mL | fold increase in IL-1β secretion (MD-PBMCs; donor F247, 24 h, 0.1 μM DBT, absence of p38 inhibitor): 2.5 fold | Interleukin 1 beta secreted (MD-PBMCs; donor F247, 24 h, 0.1 μM DBT, no inhibitor (SB202190 experiment)): 477 ± 60 pg/mL | fold increase in IL-1β secretion (MD-PBMCs; donor F247, 24 h, 0.05 and 0.1 μM DBT, SB202190 present): no increases | Interleukin 1 beta secreted (MD-PBMCs; donor F254, 24 h, 0.05 μM DBT + Caspase-1 inhibitor II 50 μM): 41 ± 9 pg/mL | Interleukin 1 beta secreted (MD-PBMCs; donor F254, 24 h, 0.05 μM DBT, no inhibitor (CI experiment)): 521 ± 62 pg/mL | Interleukin 1 beta secreted (MD-PBMCs; donor F254, 24 h, 0.1 μM DBT + Caspase-1 inhibitor II 50 μM): 17 ± 16 pg/mL | Interleukin 1 beta secreted (MD-PBMCs; donor F254, 24 h, 0.1 μM DBT, no inhibitor (CI experiment)): 206 ± 2 pg/mL | Interleukin 1 beta secreted (MD-PBMCs; donor F262, 24 h, 0.05 μM DBT + SB202190): 146 ± 8 pg/mL | Interleukin 1 beta secreted (MD-PBMCs; donor F262, 24 h, 0.05 μM DBT, no inhibitor (SB202190 experiment)): 1100 ± 58 pg/mL | Interleukin 1 beta secreted (MD-PBMCs; donor F262, 24 h, 0.1 μM DBT + SB202190): 134 ± 183 pg/mL | Interleukin 1 beta secreted (MD-PBMCs; donor F262, 24 h, 0.1 μM DBT, no inhibitor (SB202190 experiment)): 1021 ± 61 pg/mL | Interleukin 1 beta secreted (MD-PBMCs; donor F333, 24 h, 0.05 μM DBT + BAY 11-7085): 2518 ± 60 pg/mL | Interleukin 1 beta secreted (MD-PBMCs; donor F333, 24 h, 0.05 μM DBT, no inhibitor (BAY experiment)): 3995 ± 161 pg/mL | Interleukin 1 beta secreted (MD-PBMCs; donor F333, 24 h, 0.1 μM DBT + BAY 11-7085): 1960 ± 102 pg/mL | Interleukin 1 beta secreted (MD-PBMCs; donor F333, 24 h, 0.1 μM DBT, no inhibitor (BAY experiment)): 2755 ± 84 pg/mL | Interleukin 1 beta secreted (MD-PBMCs; donor F334, 24 h, 0.05 μM DBT + BAY 11-7085): 1035 ± 19 pg/mL | Interleukin 1 beta secreted (MD-PBMCs; donor F334, 24 h, 0.05 μM DBT, no inhibitor (BAY experiment)): 2281 ± 53 pg/mL | Interleukin 1 beta secreted (MD-PBMCs; donor F334, 24 h, 0.1 μM DBT + BAY 11-7085): 702 ± 82 pg/mL | Interleukin 1 beta secreted (MD-PBMCs; donor F334, 24 h, 0.1 μM DBT, no inhibitor (BAY experiment)): 1468 ± 94 pg/mL | Interleukin 1 beta secreted (MD-PBMCs; donor F372, 24 h, 0.05 μM DBT + SB202190): 348 ± 198 pg/mL | Interleukin 1 beta secreted (MD-PBMCs; donor F372, 24 h, 0.05 μM DBT, no inhibitor (SB202190 experiment)): 2388 ± 322 pg/mL | Interleukin 1 beta secreted (MD-PBMCs; donor F372, 24 h, 0.1 μM DBT + SB202190): 70 ± 14 pg/mL | Interleukin 1 beta secreted (MD-PBMCs; donor F372, 24 h, 0.1 μM DBT, no inhibitor (SB202190 experiment)): 1985 ± 53 pg/mL | Interleukin 1 beta secreted (MD-PBMCs; donor F385, 24 h, 0.05 μM DBT + SB202190): 65 ± 24 pg/mL | Interleukin 1 beta secreted (MD-PBMCs; donor F385, 24 h, 0.05 μM DBT, no inhibitor (SB202190 experiment)): 1863 ± 83 pg/mL | Interleukin 1 beta secreted (MD-PBMCs; donor F385, 24 h, 0.1 μM DBT, no inhibitor (SB202190 experiment)): 1126 ± 29 pg/mL
